# Bioassay records from PubChem BioAssay.
# Most compounds without a hit are left out; they make up all but 2% or so of the library.
# DNA FID counter: compounds displacing fluorescent DNA intercalator, primary screen, artefact control for HCV NS3 helicase inhibitor project, biochemical, FID fluorescence. DNA fluorescent intercalator displacement. inhibition, % at 7.9 µM. hit rate 0.17% among 290,000. AID 1845, 2009; in the data active means inhibition above about 37%;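 further: 0% = vehicle and 100% = reference compound; higher means more ethidium bromide displaced from hairpin DNA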
# EBNA-1 inh: EBNA-1 DNA-binding inhibitors, primary screen, biochemical, fluorescence polarization; hit rate 0.34% among 300,000; inhibition, % at 14.8 µM; in the data active means inhibition above about 28%
# NS3 helicase inh: inhibitors of HCV NS3 helicase, primary screen, biochemical, Cy5 molecular beacon fluorescence; NS3 helicase DNA unwinding; inhibition, % at 10.9 µM; AID 1800, 2009; hit rate 0.56% among 290,000;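 active means inhibition above the mean of all tested compounds plus 3 SD, set per campaign, cut at about 35% in these data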;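 further: 0% = DMSO wells and 100% = thioflavine S control wells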
#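 Test system: hepatitis C virus NS3 helicase domain fragment enzyme. Also added: annealed dual-labelled DNA beacon duplex, ATP-started. Timing: 60 min unwinding reaction at 25 °C after ATP addition. Technique: Cy5 fluorescence. Measure: % inhibition of unwinding.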
# GPR7 antag: GPR7 receptor antagonists, primary screen, cell-based, fluorescence, single concentration; GPR7-expressing cells, fluorescence antagonist assay; inhibition, % at 4.4 µM; hit rate 1.1% among 290,000; AID 1861, 2009; in the data active means inhibition above about 16%, passing the limit was not always enough;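 further: cells stimulated with the agonist NPW; 0% = agonist with vehicle and 100% = vehicle without agonist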
# Target sequence (P48145 whole entry, looked up): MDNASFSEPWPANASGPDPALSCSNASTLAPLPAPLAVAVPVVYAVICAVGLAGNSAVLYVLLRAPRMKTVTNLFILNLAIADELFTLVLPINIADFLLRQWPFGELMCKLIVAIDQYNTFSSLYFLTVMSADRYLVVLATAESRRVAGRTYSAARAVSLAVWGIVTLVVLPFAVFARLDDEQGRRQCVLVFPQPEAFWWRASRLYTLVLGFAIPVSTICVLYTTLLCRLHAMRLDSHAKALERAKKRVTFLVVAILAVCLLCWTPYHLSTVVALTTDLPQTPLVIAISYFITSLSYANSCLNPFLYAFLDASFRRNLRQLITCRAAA
# ZTA DNA inh: ZTA (EBV) inhibition in EBNA-1 counter-screen. ZTA-DNA binding, fluorescence polarization. AID 2234. hit rate 0.15% among 320,000. inhibition, % at 11 µM; in the data active means inhibition above about 33%
# Target sequence (P03206 whole entry, looked up): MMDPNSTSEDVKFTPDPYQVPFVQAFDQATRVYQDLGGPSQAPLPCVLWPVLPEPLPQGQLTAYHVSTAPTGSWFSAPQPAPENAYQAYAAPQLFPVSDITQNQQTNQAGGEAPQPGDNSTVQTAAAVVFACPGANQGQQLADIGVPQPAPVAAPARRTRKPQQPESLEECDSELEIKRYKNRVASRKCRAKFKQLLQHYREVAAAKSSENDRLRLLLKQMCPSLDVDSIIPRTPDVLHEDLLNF
# GPR7 antag cf: GPR7 receptor antagonists, confirmation, cell-based, fluorescence, single concentration; shares compounds with GPR7 antag; GPR7-expressing cells, calcium fluorescence antagonist mode; inhibition, % at 4.4 µM; hit rate 52% among 2,400; in the data active means inhibition above about 24%;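 further: stimulated with the GPR7 agonist NPW; 0% = agonist plus vehicle and 100% = vehicle alone without agonist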
# MCHR1 antag: MCHR1 antagonists in cells, counter-screen for GPR7 antagonist project, cell-based, fluorescence, human; shares compounds with GPR7 antag; MCHR1-expressing cells, fluorescence antagonist assay; inhibition, % at 4.4 µM; hit rate 62% among 2,400; AID 2148, 2009; in the data active means inhibition above about 22%;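 further: 0% = vehicle with agonist and 100% = vehicle without agonist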
# Numbers without * were called inactive; · = not tested or not shown.
SMILES,DNA FID counter,EBNA-1 inh,NS3 helicase inh,GPR7 antag,ZTA DNA inh,GPR7 antag cf,MCHR1 antag
Cc1ccc(/C(N)=N/OC(=O)c2cccc(Cn3cc(C(F)(F)F)ccc3=O)c2)cc1,-8,11,19,21*,-15,-7,23*
O=C(CN1C(=O)COc2ccc(Cl)cc21)NCC1CCCO1 (stereo unspecified),-9,8,8,-7,-11,·,·
CCCSc1ccc2nc(NC(=O)OC)[nH]c2c1,-5,7,2,29*,8,40*,28*
O=S1(=O)CCN2C(Cc3ccc(SC(F)F)cc3)=CSC2=N1,-6,5,-4,24*,10,17,12
CC1(C)OC(=O)C=C[C@]2(C)[C@H]3CC[C@@]4(C)[C@H](C(=O)O)OC(=O)[C@H]5O[C@]54[C@]3(C)C(=O)C[C@@H]12,·,·,·,·,1,·,·
Cc1cccc(NC(=O)CC2C(=O)NCCN2C(=O)Nc2ccc(Cl)cc2)c1 (stereo unspecified),-13,·,-36,21*,·,33*,47*
COc1ccccc1NC(=O)c1nc(S(=O)(=O)Cc2ccccc2)ncc1Cl,-9,0,-5,32*,-7,41*,30*
CCOC(=O)c1cc2[nH]c3ccccc3c2[n+](-c2ccc([N+](=O)[O-])cc2)c1C,11,-2,6,23*,11,18,16
Cc1nn(-c2ccccc2)c(N)c1Sc1ccc([N+](=O)[O-])cc1,-3,9,-9,23*,-1,33*,55*
COc1ccc(CNCC(O)(c2ccc(Cl)cc2)c2ccc(Cl)cc2)cc1OC,10,-3,-87,23,-20,·,·
CC(C)(CO)NCc1c(OCc2ccc(Cl)cc2)ccc2ccccc12,30,-17,-53,32*,6,27*,15
COc1ccc(C(=O)CSc2cc(C)nc(SCC(=O)c3ccc(C)cc3)n2)cc1,-1,2,5,-6,-10,·,·
CCCCC1(C(=O)OC)NC(c2ccc(O)cc2)C2C(=O)N(c3ccccc3)C(=O)C21 (stereo unspecified),-12,5,-5,-12,5,·,·
O=C(O)[C@H](Cc1ccccc1)N1C(=O)c2c(Cl)c(Cl)c(Cl)c(Cl)c2C1=O,8,5,-16,-2,-10,·,·
CC(=O)c1ccc(N2CCN(CC(O)COC(c3ccccc3)c3ccccc3)CC2)cc1 (stereo unspecified),5,-5,-31,27*,-17,35*,34*
O=C1CCCN1CCCNc1nc2c(S(=O)(=O)c3ccccc3)nnn2c2ccc(Cl)cc12,-37,2,-2,-11,10,·,·
O=C(CCN1C(=O)COc2ccccc21)NCc1cccnc1,-2,3,6,28*,8,-4,21
COc1ccc(CCn2c(SCCN3CCCCC3)nc3ccccc3c2=O)cc1OC,24,9,-18,36*,-7,30*,35*
O=C(Nc1ccc(Cl)cc1)c1cccc(NC2=NC3CS(=O)(=O)CC3S2)c1 (stereo unspecified),-2,6,-1,24*,3,-3,0
O=C(c1ccccc1)c1ccc(Sc2ccc([N+](=O)[O-])cc2)cc1,-2,5,19,22*,6,22,53*
Cc1cccc(C)c1NC(=O)CNC(=O)C(Cc1ccccc1)NC(=O)c1ccccc1 (stereo unspecified),-52,3,-3,12,-4,·,·
COCCCC1CCN(C(=O)C2CCC(=O)N(CC3CCCCC3)C2)CC1 (stereo unspecified),-50,·,4,-4,·,·,·
O=C(NCc1ccco1)c1sc2cc(Cl)ccc2c1Cl,-9,4,-1,36*,1,22,31*
COc1ccc(CCNC(=O)C(=O)NCC2OCCN2S(=O)(=O)c2ccc3c(c2)OCCO3)cc1OC (stereo unspecified),-49,-1,-5,-10,8,·,·
Cc1cccc2nc(-c3ccco3)oc(=O)c12,3,-11,-3,-9,-3,·,·
SMILES,DNA FID counter,EBNA-1 inh,NS3 helicase inh,GPR7 antag,ZTA DNA inh,GPR7 antag cf,MCHR1 antag
Cc1ccc(NC(=S)Nc2ccc3[nH]c(=O)[nH]c3c2)cc1,2,-2,5,-12,2,·,·
CC1CCN(C(=O)c2ccc(NS(=O)(=O)c3ccc4[nH]c(=O)[nH]c4c3)cc2)CC1,·,-1,·,·,14,·,·
CN1CCN(c2ccc(Cl)cc2NC(=O)/C=C/c2cccc(F)c2)CC1,22,-19,-38,27*,0,43*,28*
COC(=O)c1c(C)n(-c2ccc(OC)cc2)c2ccc(O)cc12,-10,2,-12,-14,-3,·,·
CN(CCOC(=O)c1ccc2c(c1)OCCO2)C(C)(C)C,0,-6,2,-5,10,·,·
O=C(COc1ccc(F)cc1Cl)NC1CCCCCC1,·,·,·,·,7,·,·
COc1ccc(C=O)cc1COc1ccc(C)cc1[N+](=O)[O-],6,0,-6,31*,-10,28*,61*
CSc1cccc(NC(=O)Cc2ccccc2[N+](=O)[O-])c1,-1,-11,-9,27*,-3,-9,8
Cc1ccsc1C(=O)NNC(=O)C1CCCCC1C(=O)O (stereo unspecified),2,5,3,23*,15,-7,7
O=c1c(Cl)c(Cl)cnn1Cc1nnc(-c2ccccc2Br)o1,-13,·,6,88*,·,89*,105*
O=C(/C=C/c1ccc(Cl)cc1)Nc1ccc(CN2CCOCC2)cc1,23,9,-30,28*,1,36*,55*
Cc1ccccc1C(=O)Nc1cc(NC(=O)c2ccccc2C)cc(C(=O)O)c1,-17,-7,-4,-2,-8,·,·
CC(C)CC(NC(=O)C1CCC(C)CC1)C(=O)Nc1cccnc1 (stereo unspecified),-30,3,-3,28*,-3,-13,34*
O=C(C1CCCCC1)N1CCN(S(=O)(=O)c2cccc([N+](=O)[O-])c2)CC1,-13,-14,7,5,2,·,·
O=C(Nc1cccs1)Nc1ccccc1Cl,-1,-8,3,-11,-7,·,·
CC1CN(C(=O)Nc2cccc(C(F)(F)F)c2)CC(C)O1 (stereo unspecified),4,-10,15,27*,-8,24*,36*
Cn1c(-c2ccccc2)cc(=O)c2ccccc21,-2,3,4,-2,-6,·,·
COc1cc(CNC2CCCC2)cc(Cl)c1OCc1ccc(F)cc1,26,3,-68,26*,-3,25*,22*
CCOc1cccc(C2C(C(=O)c3ccc(C)o3)=C(O)C(=O)N2Cc2ccncc2)c1 (stereo unspecified),-30,-3,9,-3,16,·,·
